Calls of active or inactive are those of the source. No cut-off for these calls is given here.
Key:
[1] = target: T1, Beta-2 adrenergic receptor (Cavia porcellus, UniProt Q8K4Z4); test: Agonist activity at beta2 receptor in guinea pig trachea assessed as slow onset of inhibition of electrically stimulated contraction
Summary of the method: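 Guinea pigs pretreated with 6-hydroxy-dopamine (200 mg/kg i.p.) 24 h before. Opened 5 mm tracheal rings between platinum electrodes in normal-K+ (4.7 mM) Krebs at 37 °C with 10 µM indomethacin, 1 µM choline, 3 µM guanethidine. Field stimulation: 9 V, 10 Hz, 1 ms pulses, 10 s train every 100 s. Resting tension 1 g, 1 h equilibration. Onset is the time to maximum effect at an EC80 concentration; slow is >30 min.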

[2] = target: T2, Beta-2 adrenergic receptor (Homo sapiens, UniProt P07550); test: Agonist activity at human beta2 receptor in BEAS-2B cells assessed as cAMP accumulation by radioimmunoassay; type: functional, cell-based
[3] = target: T2, Beta-2 adrenergic receptor; test: Agonist activity at human recombinant beta2 receptor assessed as cAMP accumulation by radioimmunoassay and cell based assay; type: functional
[4] = target: Beta-3 adrenergic receptor (Homo sapiens, UniProt P13945); test: Agonist activity at human recombinant beta3 receptor assessed as cAMP accumulation by radioimmunoassay and cell based assay
[5] = species on record: Homo sapiens; test: Selectivity ratio EC50 for human beta2 receptor to EC50 for human beta1 receptor
Summary of the method: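 cAMP accumulation in whole cells overexpressing cloned human β2- or β1-adrenoceptor, measured by homogeneous radioimmunoassay. Selectivity is the ratio of agonist EC50s, β1 EC50/β2 EC50.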

[6] = species on record: Homo sapiens; test: Selectivity ratio EC50 for human beta2 receptor to EC50 for human beta3 receptor
Summary of the method: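 cAMP accumulation in whole cells overexpressing cloned human β-adrenoceptor subtypes, measured by homogeneous radioimmunoassay (Flashplate). Reported as pEC50. Functional selectivity is the ratio of EC50 values (β3 EC50/β2 EC50 for β3; β1 EC50/β2 EC50 for β1).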

[7] = target: T3, Beta-1 adrenergic receptor (Homo sapiens, UniProt P08588); test: Agonist activity at human recombinant beta1 receptor assessed as cAMP accumulation by radioimmunoassay and cell based assay
[8] = tested on: Cavia porcellus; test: Inhibition of acetylcholine-induced bronchoconstriction in male guinea pig assessed as pulmonary resistance administered via nebulization for 10 mins measured after 72 hrs by plethysmograph; type: functional, organism-based
Summary of the method: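 Guinea pigs dosed by nebulizer, 72 h before measurement. Pulmonary resistance measured in anesthetized, spontaneously breathing animals by head-out plethysmograph. Bronchoconstriction induced by increasing intravenous acetylcholine doses; PD2 is the ACh dose that doubles baseline resistance.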

[9] = tested on: Cavia porcellus; test: Inhibition of acetylcholine-induced bronchoconstriction in male guinea pig assessed as pulmonary resistance at 1 -100 ug/ml administered via nebulization for 10 mins measured after 1.5 hrs by plethysmograph; type: functional, organism-based
[10] = target: T3, Beta-1 adrenergic receptor; test: Displacement of [3H]dihydroalprenolol from beta1 receptor (unknown origin) by liquid scintillation counting and cell based assay
[11] = target: T2, Beta-2 adrenergic receptor; test: Displacement of [3H]dihydroalprenolol from beta2 receptor (unknown origin) by liquid scintillation counting and cell based assay
[12] = species on record: Homo sapiens; test: Selectivity ratio Ki for beta1 receptor (unknown origin) to Ki for beta2 receptor (unknown origin)
[13] = target: T1, Beta-2 adrenergic receptor; test: Agonist activity at beta2 receptor in guinea pig trachea assessed as fast onset of inhibition of electrically stimulated contraction

T2 sequence (P07550 whole entry): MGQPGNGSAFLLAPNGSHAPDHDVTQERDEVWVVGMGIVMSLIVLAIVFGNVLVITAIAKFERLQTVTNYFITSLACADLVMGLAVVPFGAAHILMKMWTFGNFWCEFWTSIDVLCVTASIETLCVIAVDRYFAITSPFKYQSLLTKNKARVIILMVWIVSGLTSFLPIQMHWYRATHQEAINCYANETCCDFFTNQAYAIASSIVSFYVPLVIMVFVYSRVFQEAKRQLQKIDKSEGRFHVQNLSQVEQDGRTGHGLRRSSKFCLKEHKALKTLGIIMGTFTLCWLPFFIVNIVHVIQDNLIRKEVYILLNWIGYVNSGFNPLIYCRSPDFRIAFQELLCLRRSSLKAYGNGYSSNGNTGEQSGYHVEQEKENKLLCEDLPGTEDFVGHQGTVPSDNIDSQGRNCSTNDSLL
Sequence of Beta-3 adrenergic receptor (P13945 whole entry): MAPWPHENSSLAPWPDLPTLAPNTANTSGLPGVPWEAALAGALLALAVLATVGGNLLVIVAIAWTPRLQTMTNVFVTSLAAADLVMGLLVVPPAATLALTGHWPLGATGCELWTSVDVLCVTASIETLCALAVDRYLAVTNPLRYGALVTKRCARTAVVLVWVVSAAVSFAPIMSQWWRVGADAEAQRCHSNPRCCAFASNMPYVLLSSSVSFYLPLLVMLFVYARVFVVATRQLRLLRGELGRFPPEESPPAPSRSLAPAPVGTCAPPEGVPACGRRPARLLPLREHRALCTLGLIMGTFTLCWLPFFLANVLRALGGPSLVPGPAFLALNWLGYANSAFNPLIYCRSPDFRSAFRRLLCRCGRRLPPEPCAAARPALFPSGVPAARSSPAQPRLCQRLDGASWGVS
T3 sequence (P08588 whole entry): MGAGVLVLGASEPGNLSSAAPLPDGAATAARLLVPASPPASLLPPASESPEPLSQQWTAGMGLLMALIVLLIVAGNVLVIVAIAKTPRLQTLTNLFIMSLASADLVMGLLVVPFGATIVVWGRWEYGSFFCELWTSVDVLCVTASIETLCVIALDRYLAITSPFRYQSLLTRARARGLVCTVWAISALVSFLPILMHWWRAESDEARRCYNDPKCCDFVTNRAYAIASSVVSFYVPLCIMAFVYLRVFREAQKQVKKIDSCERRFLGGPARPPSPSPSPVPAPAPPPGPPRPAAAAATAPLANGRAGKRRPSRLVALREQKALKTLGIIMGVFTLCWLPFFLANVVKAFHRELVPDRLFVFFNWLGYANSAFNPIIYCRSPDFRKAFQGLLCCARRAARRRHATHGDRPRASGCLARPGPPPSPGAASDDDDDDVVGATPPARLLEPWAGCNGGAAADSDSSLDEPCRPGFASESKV
T1 sequence (Q8K4Z4 whole entry): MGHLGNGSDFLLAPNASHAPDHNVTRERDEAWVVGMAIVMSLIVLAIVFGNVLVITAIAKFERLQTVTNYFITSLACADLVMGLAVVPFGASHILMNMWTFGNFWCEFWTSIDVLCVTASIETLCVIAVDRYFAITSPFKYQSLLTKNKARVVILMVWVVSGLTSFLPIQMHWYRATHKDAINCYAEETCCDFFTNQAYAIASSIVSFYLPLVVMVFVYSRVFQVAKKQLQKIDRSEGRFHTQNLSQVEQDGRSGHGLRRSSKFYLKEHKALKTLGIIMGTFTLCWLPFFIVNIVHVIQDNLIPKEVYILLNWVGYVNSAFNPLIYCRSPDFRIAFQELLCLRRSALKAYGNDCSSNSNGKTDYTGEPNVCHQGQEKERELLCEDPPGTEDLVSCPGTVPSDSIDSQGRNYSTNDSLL

Row | EC50 [3] | Ki [10] | Ki [11] | Ratio Ki [12] | Structure (SMILES) | also measured
1 | 0.501 nM |  |  |  | COc1ccc(Nc2ccc(CCNC[C@H](O)c3ccc(O)c(CO)c3)cc2)cc1-c1ccccc1 | EC50 [1]: 2 nM; EC50 [2]: 3.98 nM
2 | 0.126 nM |  |  |  | COc1ccc(Nc2ccc(CCNC[C@H](O)c3ccc(O)c(NC=O)c3)cc2)cc1-c1ccccc1 | EC50 [1]: 12.6 nM; EC50 [4]: 3.16 nM; Ratio EC50 [5]: 75; Ratio EC50 [6]: 26; EC50 [2]: 0.794 nM; EC50 [7]: 10 nM
3 | 0.126 nM |  |  |  | COc1ccc(Nc2ccc(CCNC[C@H](O)c3ccc(O)c4[nH]c(=O)ccc34)cc2)cc1-c1ccccc1 | EC50 [1]: 2 nM; EC50 [4]: 12.6 nM; Ratio EC50 [5]: 56; Ratio EC50 [6]: 100; inhibition [8]: Dose-dependent effect; EC50 [2]: 0.398 nM; EC50 [7]: 7.94 nM; inhibition [9]: Active
4 | 25.1 nM | > 10000 nM | 31600 nM |  | OCc1cc(C(O)CNCCc2ccc(Br)cc2)ccc1O (racemic) | 
5 | 1580 nM | > 10000 nM | > 10000 nM |  | OCc1cc(C(O)CNCCc2ccc(NCc3ccc(Cl)c(Cl)c3)cc2)ccc1O (racemic) | 
6 | 158 nM | > 10000 nM | > 10000 nM |  | OCc1cc(C(O)CNCCc2ccc(NCc3ccc4ccccc4c3)cc2)ccc1O (racemic) | 
7 | 398 nM | > 10000 nM | 12600 nM |  | OCc1cc(C(O)CNCCc2ccc(N3CCC(c4ccccc4)CC3)cc2)ccc1O (racemic) | 
8 | 501 nM | 79400 nM | 15800 nM | 4.8 | OCc1cc(C(O)CNCCc2ccc(N3CCC(Cc4ccccc4)CC3)cc2)ccc1O (racemic) | 
9 | 1580 nM | 126000 nM | 200000 nM | 0.6 | OCc1cc(C(O)CNCCc2ccc(N3CCC(CCCc4ccccc4)CC3)cc2)ccc1O (racemic) | 
10 | 1260 nM | 126000 nM | 39800 nM | 3.4 | O=C(c1ccccc1)C1CCN(c2ccc(CCNCC(O)c3ccc(O)c(CO)c3)cc2)CC1 (racemic) | 
11 | 200 nM | > 10000 nM | 31600 nM |  | OCc1cc(C(O)CNCCc2ccc(N3CCN(c4ccccc4)CC3)cc2)ccc1O (racemic) | 
12 | 631 nM | > 10000 nM | > 10000 nM |  | COc1ccc(CN2CCN(c3ccc(CCNCC(O)c4ccc(O)c(CO)c4)cc3)CC2)cc1 (racemic) | 
13 | 10000 nM | > 10000 nM | > 10000 nM |  | CC(=O)N1CCN(c2ccc(CCNCC(O)c3ccc(O)c(CO)c3)cc2)CC1 (racemic) | 
14 | 1000 nM | > 10000 nM | > 10000 nM |  | O=C(Cc1ccccc1)NC1CCN(c2ccc(CCNCC(O)c3ccc(O)c(CO)c3)cc2)CC1 (racemic) | 
15 | 20 nM | 6310 nM | 316 nM | 16 | OCc1cc(C(O)CNCCc2ccc(Nc3ccc(Oc4ccccc4)cc3)cc2)ccc1O (racemic) | 
16 | 2.51 nM | 12600 nM | 316 nM | 34 | OCc1cc(C(O)CNCCc2ccc(Nc3ccc4ccccc4c3)cc2)ccc1O (racemic) | 

Row | EC50 [3] | Ki [10] | Ki [11] | Ratio Ki [12] | Structure (SMILES) | also measured
17 | 3.98 nM | 31600 nM | 1260 nM | 27 | COc1ccc(Nc2ccc(CCNCC(O)c3ccc(O)c(CO)c3)cc2)cc1 (racemic) | 
18 | 200 nM | 31600 nM | 6310 nM | 5.4 | OCc1cc(C(O)CNCCc2ccc(Nc3cccc4ccccc34)cc2)ccc1O (racemic) | 
19 | 7.94 nM | 25100 nM | 794 nM | 31 | OCc1cc(C(O)CNCCc2ccc(Nc3ccc4c(c3)CCC4)cc2)ccc1O (racemic) | 
20 | 7.94 nM | 12600 nM | 316 nM | 36 | OCc1cc(C(O)CNCCc2ccc(Nc3ccc(-c4ccccc4)cc3)cc2)ccc1O (racemic) | 
21 | 2 nM | 12600 nM | 316 nM | 40 | OCc1cc(C(O)CNCCc2ccc(Nc3cccc(-c4ccccc4)c3)cc2)ccc1O (racemic) | 
22 | 1.26 nM | 20000 nM | 63.1 nM | 319 | COc1ccc(Nc2ccc(CCNCC(O)c3ccc(O)c(CO)c3)cc2)cc1-c1ccccc1 (racemic) | 
23 | 10 nM | 12600 nM | 631 nM | 17 | COc1cccc(Nc2ccc(CCNCC(O)c3ccc(O)c(CO)c3)cc2)c1 (racemic) | 
24 | 1.26 nM | 31600 nM | 158 nM | 178 | CCOc1ccc(Nc2ccc(CCNCC(O)c3ccc(O)c(CO)c3)cc2)cc1 (racemic) | EC50 [1]: 200 nM
25 | 2.51 nM | 7940 nM | 79.4 nM | 81 | CSc1ccc(Nc2ccc(CCNCC(O)c3ccc(O)c(CO)c3)cc2)cc1 (racemic) | 
26 | 2.51 nM | 15800 nM | 100 nM | 158 | CC(C)Oc1ccc(Nc2ccc(CCNCC(O)c3ccc(O)c(CO)c3)cc2)cc1 (racemic) | 
27 | 200 nM | 39800 nM | 1580 nM | 23 | OCc1cc(C(O)CNCCc2ccc(Nc3ccc(O)cc3)cc2)ccc1O (racemic) | 
28 | 31.6 nM | 7940 nM | 1260 nM | 6.5 | OCc1cc(C(O)CNCCc2ccc(Nc3ccc(F)cc3)cc2)ccc1O (racemic) | 
29 | 6.31 nM | 10000 nM | 251 nM | 36 | COC(=O)c1ccc(Nc2ccc(CCNCC(O)c3ccc(O)c(CO)c3)cc2)cc1 (racemic) | 
30 |  | 10000 nM | 3.16 nM | 3030 | O=CNc1cc([C@@H](O)CNCCc2ccc(NC[C@H](O)c3ccccc3)cc2)ccc1O [MILVETEROL] | EC50 [13]: 0.0501 nM
31 |  |  |  |  | OCc1cc(C(O)CNCCCCCCOCCCCc2ccccc2)ccc1O (configuration not stated) [SALMETEROL] | EC50 [1]: 31.6 nM; EC50 [4]: 1000 nM
